Assay outcomes as filed in PubChem BioAssay.
DDE Tn6 FP inh = inhibitors of Tn6 peptide binding to fibrin DD(E), primary screen, biochemical, fluorescence polarization, human fibrin, Tn6 probe | Fibrinogen beta chain (Homo sapiens), P02675 | Fibrin DD(E) TRITC-Tn6 fluorescence polarization displacement | inhibition, % at 8.3 µM | 0.21% of 370,000 active | AID 720509, 2013;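 active = inhibition above a per-campaign cutoff: mean of compounds within control limits plus 3 SD, cut at about 15% in these data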;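 note: 0% = median of all compound wells on the plate and 100% = blocking peptide control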
KLK7 zymogen act = proKLK7 zymogen activators, primary screen, biochemical, fluorescence intensity; purified proKLK7, EDANS-DABCYL substrate fluorescence; 100% is mature enzyme control, 0% vehicle; activation, % at 7 µM; 0.9% of 370,000 active;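 active = activation above the mean of all tested compounds plus 3 SD, computed per campaign excluding outliers beyond control limits, cut at about 13% in these data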
SKN-1 block = suppressors of acrylamide-induced Pgst-4::GFP reporter in worms, primary screen, SKN-1 inhibitor project, whole organism, uHTS, GFP/RFP fluorescence ratio, strain VP596 | inhibition, % at 21.8 µM | C. elegans VP596 Pgst-4::GFP/RFP ratio, 24 h | 0.49% of 360,000 active;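 active = interference check ratio from 0.5 to 1.5 plus GFP to RFP signal ratio inhibition reaching or exceeding a fixed threshold, cut at about 30% in these data, passing the limit was not always enough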
Tn7 DDE FP = inhibitors of Tn7 peptide binding to fibrin DD(E), primary screen, biochemical, fluorescence polarization, human fibrin, Tn7 probe; FP displacement of FITC-Tn7 peptide from fibrin DD(E); 0% = median of compound wells per plate; Fibrinogen beta chain (Homo sapiens), P02675; 0.13% of 370,000 active; inhibition, % at 8.3 µM; AID 720508, 2013;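 active = inhibition above the mean of compounds falling within the control limits plus 3 SD of them, cut at about 14% in these data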;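 note: 0% = plate median of compound wells and 100% = 10 µM Aha-Tn7 peptide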
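Measure: % inhibition scaled between sample-field median and high-control FP; Test system: human fibrin DD(E); Quantity: 2 µM final DD(E) protein; Doses: one dose, 8.3 µM nominal; Schedule: compound with protein 10 min, then 3 h after probe, room temperature; Detection: fluorescence polarization; Medium: Tris buffer with calcium and detergent, pH 7.8.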
Neddylation inh = inhibitors of cullin neddylation, primary screen, biochemical, TR-FRET, uHTS, NAE and Ubc12. NEDD8-conjugating enzyme Ubc12 (Homo sapiens) + NEDD8-activating enzyme E1 regulatory …. calls only at 25 µM. 0.58% of 360,000 active; in the data active = inhibition above about 36%
Target sequence (P61081 whole entry, looked up): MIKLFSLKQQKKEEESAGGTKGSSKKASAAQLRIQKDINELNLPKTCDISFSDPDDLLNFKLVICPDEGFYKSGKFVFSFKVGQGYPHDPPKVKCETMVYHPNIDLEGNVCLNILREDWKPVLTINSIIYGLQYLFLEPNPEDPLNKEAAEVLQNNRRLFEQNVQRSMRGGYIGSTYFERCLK
Target sequence (Q13564 whole entry, looked up): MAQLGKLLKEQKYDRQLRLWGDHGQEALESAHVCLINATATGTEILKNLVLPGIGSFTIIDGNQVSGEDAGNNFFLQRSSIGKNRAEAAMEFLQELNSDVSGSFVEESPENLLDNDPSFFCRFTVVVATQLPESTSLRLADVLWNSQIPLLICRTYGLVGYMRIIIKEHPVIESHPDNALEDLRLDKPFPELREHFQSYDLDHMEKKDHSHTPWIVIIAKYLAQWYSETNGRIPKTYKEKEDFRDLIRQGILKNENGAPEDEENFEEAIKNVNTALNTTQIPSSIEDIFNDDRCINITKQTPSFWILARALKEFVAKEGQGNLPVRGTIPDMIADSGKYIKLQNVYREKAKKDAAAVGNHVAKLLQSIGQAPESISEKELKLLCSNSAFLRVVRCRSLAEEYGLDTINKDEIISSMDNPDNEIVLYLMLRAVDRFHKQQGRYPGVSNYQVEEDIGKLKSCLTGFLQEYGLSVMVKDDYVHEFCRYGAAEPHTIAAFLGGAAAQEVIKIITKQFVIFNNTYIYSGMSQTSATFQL
MT1-MMP act inh = blockers of MT1-MMP proenzyme processing, primary screen, HT1080 RFP-PRO-GFP cells, GFP/RFP fluorescence. Matrix metalloproteinase-14 (Homo sapiens), P50281. GFP/RFP ratio fluorescence, overnight; percent of plate control window, DMSO zero. GFP/RFP ratio change, % at 20 µM. 0.061% of 360,000 active. AID 651647, 2012;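 active = GFP/RFP ratio change of at least 30% with cell ATP level not reduced by more than half and red fluorescence within 50% of control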
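Test system: HT1080 RFP-PRO-GFP cells; Benchmarks: DMSO and RFP-L50D-GFP cell wells; Timing: cells overnight before dosing, compound overnight, 37 °C, 5% CO2; Compound: one 20 µM compound dose with 1% DMSO; Read-out: GFP/RFP fluorescence ratio.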
Neddyl conf = blockade of NEDD8 conjugation to cullin – biochemical, TR-FRET, single concentration, confirmation; shares compounds with Neddylation inh; TR-FRET cullin neddylation biochemical assay; calls only at 25 µM; 13% of 1,800 active; AID 652217, 2013; in the data active = inhibition above about 40%;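 note: neddylation substrate is the cullin 1 ring ligase complex with SKP2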
The depositor's hits bear a star; i = inactive; nt = no result given; + = active, no number. Sampled rows, rich in hits. Any-hit rate of the full collection: about 2.2%.

SMILES | DDE Tn6 FP inh | KLK7 zymogen act | SKN-1 block | Tn7 DDE FP | Neddylation inh | MT1-MMP act inh | Neddyl conf
CCOc1cc(/C=N/NC(=O)N/N=C/c2ccc(O)c(OCC)c2)ccc1O | -3.9 | 0.3 | nt | -8.5 | nt | nt | nt
c1ccc(CSc2nnc(-c3ccco3)o2)cc1 | 6.3 | 0.1 | 10.2 | 5.4 | i | 0.9 | nt
Cc1cc(C)c2cc(C(=O)Nc3ccc(C)c(F)c3)[nH]c2c1 | 8.8 | -1.7 | -10.0 | 3.4 | i | -5.0 | nt
COc1ccc(CCNC(=O)C2(C)CCC(=O)N2Cc2ccc(F)cc2Cl)cc1OC (stereo unspecified) | -11.1 | -0.5 | 12.9 | -2.0 | + | -1.1 | i
CCc1cc(=O)oc2c(C)c(OCC(=O)N3CCC(C(=O)O)CC3)ccc12 | 3.7 | 1.6 | -6.7 | -6.0 | + | 1.7 | +
O=C(CNC(=O)c1ccccc1Br)N/N=C/c1cccnc1 | 5.4 | 0.4 | 20.2 | 3.8 | i | -0.1 | nt
Cc1cnc(Sc2ncccc2[N+](=O)[O-])nc1 | 0.2 | -0.5 | -8.1 | -0.4 | i | 0.1 | nt
CCOC(=O)c1cc(CO)cc(C(=O)OCC)c1 | -2.2 | 0.1 | -6.7 | -1.9 | i | 2.2 | nt
COc1ccc(Cl)c2sc(NC(=O)C3=COCCO3)nc12 | -3.0 | 1.2 | 0.0 | -1.8 | + | 2.5 | i
O=C1N/C(=C/c2cccn2-c2ccccc2)C(=O)N1Cc1ccccc1F | -5.3 | 0.3 | -3.3 | -0.7 | + | -5.7 | i
CCC1(C)Cc2[nH]c(=O)c(C#N)cc2CO1 (stereo unspecified) | 2.4 | 5.9 | 2.0 | -2.1 | nt | -3.4 | nt
CSc1ccc(/C=C2\CCn3c2nc2cc(C(=O)O)ccc2c3=O)cc1 | -0.3 | -3.0 | 11.7 | 1.5 | + | 12.5 | +
O=c1[nH]c2cc3c(cc2cc1CN(Cc1cccnc1)C(=S)NCc1ccco1)OCO3 | -4.4 | -0.4 | -1.5 | -3.9 | i | -1.9 | nt
O=c1c[n+]([O-])c2ccccc2n1OCc1ccccn1 | -3.3 | -0.5 | 18.8 | -6.8 | + | -37.7 | i
CC(=O)c1sc(-c2ccc(F)cc2)cc1NS(=O)(=O)c1ccccc1 | 6.7 | 0.4 | 0.0 | 1.2 | + | 6.3 | i
NS(=O)(=O)c1cccc(Nc2nc3ccccc3nc2NS(=O)(=O)c2ccc(Cl)cc2)c1 | 8.1 | -0.4 | 11.0 | -0.3 | + | 8.7 | +
COc1cccc(C(=O)NCCN2CCN(c3ccc(Cl)cc3)CC2)c1 | -1.1 | 0.8 | 1.3 | -1.4 | i | 2.3 | nt
CCOC(=O)c1oc2c(CN3CCN(C)CC3)c(O)ccc2c(=O)c1-c1ccccc1OC | -0.4 | 4.9 | 2.2 | -10.1 | i | -3.3 | nt
Clc1ccc(C2=CC(c3ccco3)n3ncnc3N2)cc1 (stereo unspecified) | -3.0 | 2.7 | 26.1 | 15.8* | i | -214.6 | nt
Cc1ccc(-c2c(C#N)c(N)nc3c2CCCCC3)cc1 | -5.1 | -0.6 | 3.1 | -5.7 | i | 2.0 | nt
CCOC(=O)c1snc2c(=O)[nH]cnc12 | 7.7 | -116.2 | 20.1 | 0.7 | + | -2.7 | i
O=C(CN1CCN(CC(=O)Nc2ccccn2)CC1)Nc1ccccn1 | 7.1 | 0.5 | -11.9 | 3.5 | i | 3.5 | nt
